# Columns and labels:
# SK-MEL-5 [1] = assay: Cytotoxicity against human SK-MEL-5 cells assessed as cell growth at 0.01 uM after 48 hrs by sulforhodamine B assay; type: functional; details: SK-MEL-5, 48 h, read-out: Activity
# CAKI-1 = assay: Growth inhibition of human Caki1 cells after 48 hrs by sulforhodamine B assay; type: functional, cell-based; details: CAKI-1, 48 h
# How it was run: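 Five-dose SRB assay. Cells in RPMI 1640 with 5% FBS and 2 mM L-glutamine were seeded at 5,000–40,000 cells/well, with a TCA-fixed time-zero plate (Tz) taken at 24 h. Compound stocks were in DMSO, serially diluted 10-fold or ½-log to five concentrations, and incubated 48 h at 37 °C. Plates were stained with SRB and read at 515 nm. IC₅₀ was taken where [(Ti−Tz)/(C−Tz)]×100 = 50.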
# OVCAR-8 [2] = assay: Cytotoxicity against human OVCAR8 cells assessed as cell growth at 10 uM after 48 hrs by sulforhodamine B assay; type: functional; details: OVCAR-8, 48 h, read-out: Activity
# A498 = assay: Cytotoxicity against human A498 cells assessed as cell growth at 1 uM after 48 hrs by sulforhodamine B assay; type: functional; details: A498, 48 h, read-out: Activity
# How it was run: (§1)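 Cells grown in RPMI 1640 with 5% FBS and 2 mM L-glutamine, seeded at 5,000–40,000 cells/well by doubling time. Time-zero plates TCA-fixed after 24 h. Five concentrations (10-fold or half-log dilutions from DMSO stock) added; 48 h at 37 °C, 5% CO2. Cold TCA fixation (final 10%, 60 min, 4 °C), 0.4% SRB stain, dye solubilized in 10 mM trizma base, A515.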
# UACC-62 = assay: Cytotoxicity against human UACC62 cells assessed as cell growth at 0.001 uM after 48 hrs by sulforhodamine B assay; type: functional; details: UACC-62, 48 h, read-out: Activity
# NCI-H23 = assay: Cytotoxicity against human NCI-H23 cells assessed as cell growth at 1 uM after 48 hrs by sulforhodamine B assay; type: functional; details: NCI-H23, 48 h, read-out: Activity
# MDA-MB-435 [3] = assay: Growth inhibition of human MDA-MB-435 cells after 48 hrs by sulforhodamine B assay; type: functional, cell-based; details: MDA-MB-435, 48 h; for CC50: read-out: LC50 (the source's name)
# How it was run: (§2)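 Cells grown in RPMI 1640 with 5% FBS and 2 mM L-glutamine, seeded at 5,000–40,000 cells/well according to doubling time. After 24 h, time-zero plates are TCA-fixed. Five concentrations (10-fold or ½log dilutions, DMSO stocks) are applied for 48 h at 37 °C, 5% CO₂. Cells are TCA-fixed, SRB-stained and read at 515 nm. IC₅₀ is taken from [(Ti−Tz)/(C−Tz)]×100 = 50.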
# MDA-MB-435 [4] = assay: Cytotoxicity against human MDA-MB-435 cells assessed as cell growth at 100 nM after 48 hrs by sulforhodamine B assay; type: functional; details: MDA-MB-435, 48 h, read-out: Activity
# M14 = assay: Cytotoxicity against human M14 cells assessed as cell growth at 100 nM after 48 hrs by sulforhodamine B assay; type: functional; details: M14, 48 h, read-out: Activity
# OVCAR-3 = assay: Cytotoxicity against human OVCAR-3 cells assessed as cell growth at 0.001 uM after 48 hrs by sulforhodamine B assay; type: functional; details: OVCAR-3, 48 h, read-out: Activity
# SW-620 [5] = assay: Growth inhibition of human SW620 cells after 48 hrs by sulforhodamine B assay; type: functional, cell-based; details: SW-620, 48 h; for CC50: read-out: LC50 (the source's name); how it was run: as §2
# SK-MEL-5 [6] = assay: Cytotoxicity against human SK-MEL-5 cells assessed as cell growth at 1 uM after 48 hrs by sulforhodamine B assay; type: functional; details: SK-MEL-5, 48 h, read-out: Activity
# MOLT-4 = assay: Cytotoxicity against human MOLT4 cells assessed as cell growth at 100 nM after 48 hrs by sulforhodamine B assay; type: functional; details: MOLT-4, 48 h, read-out: Activity
# SW-620 [7] = assay: Cytotoxicity against human SW620 cells assessed as cell growth at 0.01 uM after 48 hrs by sulforhodamine B assay; type: functional; details: SW-620, 48 h, read-out: Activity
# MDA-MB-231 = assay: Cytotoxicity against human MDA-MB-231 cells assessed as cell growth at 0.001 uM after 48 hrs by sulforhodamine B assay; type: functional; details: MDA-MB-231, 48 h, read-out: Activity
# MDA-MB-468 = assay: Cytotoxicity against human MDA-MB-468 cells assessed as cell growth at 100 nM after 48 hrs by sulforhodamine B assay; type: functional; details: MDA-MB-468, 48 h, read-out: Activity
# SF-539 = assay: Cytotoxicity against human SF539 cells assessed as cell growth at 0.01 uM after 48 hrs by sulforhodamine B assay; type: functional; details: SF-539, 48 h, read-out: Activity
# OVCAR-5 [8] = assay: Cytotoxicity against human OVCAR5 cells assessed as cell growth at 100 nM after 48 hrs by sulforhodamine B assay; type: functional; details: OVCAR-5, 48 h, read-out: Activity
# A549 = assay: Cytotoxicity against human A549 cells assessed as cell growth at 1 uM after 48 hrs by sulforhodamine B assay; type: functional; details: A549, 48 h, read-out: Activity; how it was run: as §1
# HCT-116 [9] = assay: Cytotoxicity against human HCT116 cells assessed as cell growth at 1 uM after 48 hrs by sulforhodamine B assay; type: functional; details: HCT-116, 48 h, read-out: Activity
# NCI/ADR-RES [10] = assay: Cytotoxicity against human NCI/ADR-RES cells assessed as cell growth at 0.001 uM after 48 hrs by sulforhodamine B assay; type: functional; details: read-out: Activity
# NCI/ADR-RES [11] = assay: Cytotoxicity against human NCI/ADR-RES cells assessed as cell growth at 100 nM after 48 hrs by sulforhodamine B assay; type: functional; details: read-out: Activity
# SW-620 [12] = assay: Cytotoxicity against human SW620 cells assessed as cell growth at 10 uM after 48 hrs by sulforhodamine B assay; type: functional; details: SW-620, 48 h, read-out: Activity
# K562 = assay: Cytotoxicity against human K562 cells assessed as cell growth at 0.01 uM after 48 hrs by sulforhodamine B assay; type: functional; details: K562, 48 h, read-out: Activity
# KM12 = assay: Cytotoxicity against human KM12 cells assessed as cell growth at 0.01 uM after 48 hrs by sulforhodamine B assay; type: functional; details: KM12, 48 h, read-out: Activity
# HCT-116 [13] = assay: Growth inhibition of human HCT116 cells after 48 hrs by sulforhodamine B assay; type: functional, cell-based; details: HCT-116, 48 h; for CC50: read-out: LC50 (the source's name); how it was run: as §2
# [14] = Cytotoxicity against human Hs 578T cells assessed as cell growth at 100 nM after 48 hrs by sulforhodamine B assay; type: functional; details: read-out: Activity
# OVCAR-5 [15] = assay: Growth inhibition of human OVCAR5 cells after 48 hrs by sulforhodamine B assay; type: functional, cell-based; details: OVCAR-5, 48 h; for CC50: read-out: LC50 (the source's name); how it was run: as §2
# OVCAR-8 [16] = assay: Cytotoxicity against human OVCAR8 cells assessed as cell growth at 0.001 uM after 48 hrs by sulforhodamine B assay; type: functional; details: OVCAR-8, 48 h, read-out: Activity
compound,measurement,setting,value
CC(=O)c1ccccc1-c1ccc(-c2ccnc(NC(=O)Nc3cc(N4CCOCC4)cc(C(F)(F)F)c3)n2)cn1,growth at 0.01 µM,SK-MEL-5 [1],99%
same,GI50,CAKI-1,6.89 µM
same,IC50,CAKI-1,> 100 µM
same,LC50 (lethal concentration 50%),CAKI-1,> 100 µM
same,TGI,CAKI-1,> 100 µM
same,growth at 10 µM,OVCAR-8 [2],53%
same,growth at 1 µM,A498,83%
same,growth at 0.001 µM,UACC-62,94%
same,growth at 1 µM,NCI-H23,52%
same,GI50,MDA-MB-435 [3],> 100 µM
same,IC50,MDA-MB-435 [3],> 100 µM
same,TGI,MDA-MB-435 [3],> 100 µM
same,CC50,MDA-MB-435 [3],> 100 µM
same,growth at 0.1 µM,MDA-MB-435 [4],92%
same,growth at 0.1 µM,M14,77%
same,growth at 0.001 µM,OVCAR-3,107%
same,GI50,SW-620 [5],> 100 µM
same,IC50,SW-620 [5],> 100 µM
same,TGI,SW-620 [5],> 100 µM
same,CC50,SW-620 [5],> 100 µM
same,growth at 1 µM,SK-MEL-5 [6],33%
same,growth at 0.1 µM,MOLT-4,75%
same,growth at 0.01 µM,SW-620 [7],106%
same,growth at 0.001 µM,MDA-MB-231,101%
same,growth at 0.1 µM,MDA-MB-468,103%
same,growth at 0.01 µM,SF-539,107%
same,growth at 0.1 µM,OVCAR-5 [8],91%
same,growth at 1 µM,A549,82%
same,growth at 1 µM,HCT-116 [9],69%
same,growth at 0.001 µM,NCI/ADR-RES [10],100%
same,growth at 0.1 µM,NCI/ADR-RES [11],75%
same,growth at 10 µM,SW-620 [12],102%
same,growth at 0.01 µM,K562,75%
same,growth at 0.01 µM,KM12,98%
same,GI50,HCT-116 [13],> 100 µM
same,IC50,HCT-116 [13],> 100 µM
same,TGI,HCT-116 [13],> 100 µM
same,CC50,HCT-116 [13],> 100 µM
same,growth at 0.1 µM,[14],77%
same,GI50,OVCAR-5 [15],> 100 µM
same,IC50,OVCAR-5 [15],> 100 µM
same,TGI,OVCAR-5 [15],> 100 µM
same,CC50,OVCAR-5 [15],> 100 µM
same,growth at 0.001 µM,OVCAR-8 [16],92%
CC(=O)Nc1cccc(-c2ccc(-c3ccnc(NC(=O)Nc4cc(C(F)(F)F)cc(C(F)(F)F)c4)n3)cn2)c1.Cl,growth at 0.01 µM,SK-MEL-5 [1],91%
same,GI50,CAKI-1,2.37 µM
same,IC50,CAKI-1,2.37 µM
same,LC50 (lethal concentration 50%),CAKI-1,> 100 µM
same,TGI,CAKI-1,8.34 µM
same,growth at 10 µM,OVCAR-8 [2],-84%
same,growth at 1 µM,A498,41%
same,growth at 0.001 µM,UACC-62,93%
same,growth at 1 µM,NCI-H23,-16%
same,GI50,MDA-MB-435 [3],2.31 µM
same,IC50,MDA-MB-435 [3],2.31 µM
same,TGI,MDA-MB-435 [3],6.8 µM
same,CC50,MDA-MB-435 [3],> 100 µM
same,growth at 0.1 µM,MDA-MB-435 [4],89%
same,growth at 0.1 µM,M14,92%
same,growth at 0.001 µM,OVCAR-3,101%
same,GI50,SW-620 [5],2.3 µM
same,IC50,SW-620 [5],2.3 µM
same,TGI,SW-620 [5],5.59 µM
same,CC50,SW-620 [5],> 100 µM
same,growth at 1 µM,SK-MEL-5 [6],100%
same,growth at 0.1 µM,MOLT-4,69%
same,growth at 0.01 µM,SW-620 [7],95%
same,growth at 0.001 µM,MDA-MB-231,102%
same,growth at 0.1 µM,MDA-MB-468,47%
same,growth at 0.01 µM,SF-539,78%
same,growth at 0.1 µM,OVCAR-5 [8],97%
same,growth at 1 µM,A549,10%
same,growth at 1 µM,HCT-116 [9],-35%
same,growth at 0.001 µM,NCI/ADR-RES [10],95%
same,growth at 0.1 µM,NCI/ADR-RES [11],93%
same,growth at 10 µM,SW-620 [12],41%
same,growth at 0.01 µM,K562,32%
same,growth at 0.01 µM,KM12,99%
same,GI50,HCT-116 [13],1.6 µM
same,IC50,HCT-116 [13],1.6 µM
same,TGI,HCT-116 [13],4.71 µM
same,CC50,HCT-116 [13],17.1 µM
same,growth at 0.1 µM,[14],97%
same,GI50,OVCAR-5 [15],11.8 µM
same,IC50,OVCAR-5 [15],11.8 µM
same,TGI,OVCAR-5 [15],24.5 µM
same,CC50,OVCAR-5 [15],50.8 µM
same,growth at 0.001 µM,OVCAR-8 [16],102%

# — ChEMBL document CHEMBL1165943, “Design and synthesis of new anticancer pyrimidines with multiple-kinase inhibitory effect” (Bioorg Med Chem, 2010)
